Measurements as given in ChEMBL document CHEMBL1287651, “Synthesis and in vitro antibacterial activity of fluoroquinolone derivatives containing 3-(N'-alkoxycarbamimidoyl)-4-(alkoxyimino) pyrrolidines” (2010).
Values after ≈ are worked out from the molar mass of the structure shown.

Legend:
Format in all cases: functional
[1] = tested on: Staphylococcus epidermidis; assay: Antibacterial activity against methicillin-sensitive Staphylococcus epidermidis 09-3 after 18 to 24 hrs by twofold serial dilution method
Summary of the method: (§1)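 Standard twofold serial agar dilution method on agar media for MIC determination. Screened against representative Gram-positive and Gram-negative strains. Levofloxacin and GMFX served as control drugs.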

Klebsiella pneumoniae [2] = assay: Antibacterial activity against Klebsiella pneumoniae 09-21 after 18 to 24 hrs by twofold serial dilution method
Summary of the method: (§2)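 MIC determined by the standard twofold serial dilution method on agar media, screening against Gram-positive and Gram-negative strains. Levofloxacin and gemifloxacin were run alongside as reference drugs.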

Staphylococcus aureus [3] = assay: Antibacterial activity against methicillin-resistant Staphylococcus aureus 08-1 after 18 to 24 hrs by twofold serial dilution method; summary of the method: as §1
Pseudomonas aeruginosa [4] = assay: Antibacterial activity against Pseudomonas aeruginosa 09-33 after 18 to 24 hrs by twofold serial dilution method; summary of the method: as §2
Pseudomonas aeruginosa [5] = assay: Antibacterial activity against Pseudomonas aeruginosa 09-32 after 18 to 24 hrs by twofold serial dilution method; summary of the method: as §2
[6] = tested on: Staphylococcus epidermidis; assay: Antibacterial activity against methicillin-resistant Staphylococcus epidermidis 09-4 after 18 to 24 hrs by twofold serial dilution method; summary of the method: as §1
Escherichia coli [7] = assay: Antibacterial activity against Escherichia coli ATCC 25922 after 18 to 24 hrs by twofold serial dilution method; summary of the method: as §2
Streptococcus pneumoniae [8] = assay: Antibacterial activity against Streptococcus pneumoniae 08-4 after 18 to 24 hrs by twofold serial dilution method; summary of the method: as §2
Pseudomonas aeruginosa [9] = assay: Antibacterial activity against Pseudomonas aeruginosa ATCC 27853 after 18 to 24 hrs by twofold serial dilution method; summary of the method: as §2
[10] = tested on: Staphylococcus epidermidis; assay: Antibacterial activity against methicillin-resistant Staphylococcus epidermidis 09-3 after 18 to 24 hrs by twofold serial dilution method; summary of the method: as §1
[11] = tested on: Staphylococcus epidermidis; assay: Antibacterial activity against methicillin-sensitive Staphylococcus epidermidis 09-6 after 18 to 24 hrs by twofold serial dilution method; summary of the method: as §1
Escherichia coli [12] = assay: Antibacterial activity against Escherichia coli 08-21 after 18 to 24 hrs by twofold serial dilution method; summary of the method: as §2
Enterococcus faecalis [13] = assay: Antibacterial activity against Enterococcus faecalis 08-12 after 18 to 24 hrs by twofold serial dilution method; summary of the method: as §2
Streptococcus pneumoniae [14] = assay: Antibacterial activity against Streptococcus pneumoniae 08-2 after 18 to 24 hrs by twofold serial dilution method; summary of the method: as §2
Klebsiella pneumoniae [15] = assay: Antibacterial activity against Klebsiella pneumoniae 09-22 after 18 to 24 hrs by twofold serial dilution method; summary of the method: as §2
Enterococcus faecalis [16] = assay: Antibacterial activity against Enterococcus faecalis 08-10 after 18 to 24 hrs by twofold serial dilution method; summary of the method: as §2
Escherichia coli [17] = assay: Antibacterial activity against Escherichia coli 08-22 after 18 to 24 hrs by twofold serial dilution method; summary of the method: as §2
Enterococcus faecium [18] = assay: Antibacterial activity against Enterococcus faecium 08-2 after 18 to 24 hrs by twofold serial dilution method; summary of the method: as §2
Enterococcus faecium [19] = assay: Antibacterial activity against Enterococcus faecium 08-7 after 18 to 24 hrs by twofold serial dilution method; summary of the method: as §2
Staphylococcus aureus [20] = assay: Antibacterial activity against methicillin-sensitive Staphylococcus aureus 08-2 after 18 to 24 hrs by twofold serial dilution method; summary of the method: as §1
Pseudomonas aeruginosa [21] = assay: Antibacterial activity against Pseudomonas aeruginosa 09-35 after 18 to 24 hrs by twofold serial dilution method; summary of the method: as §2
Staphylococcus aureus [22] = assay: Antibacterial activity against Staphylococcus aureus ATCC […] after 18 to 24 hrs by twofold serial dilution method; summary of the method: as §2
Pseudomonas aeruginosa [23] = assay: Antibacterial activity against Pseudomonas aeruginosa 09-34 after 18 to 24 hrs by twofold serial dilution method; summary of the method: as §2
[24] = tested on: Staphylococcus epidermidis; assay: Antibacterial activity against methicillin-resistant Staphylococcus epidermidis 09-2 after 18 to 24 hrs by twofold serial dilution method; summary of the method: as §1
Klebsiella pneumoniae [25] = assay: Antibacterial activity against Klebsiella pneumoniae 09-23 after 18 to 24 hrs by twofold serial dilution method; summary of the method: as §2

Structure (SMILES)	MIC [1] [µg/mL]	MIC (Klebsiella pneumoniae [2]) [µg/mL]	MIC (Staphylococcus aureus [3]) [µg/mL]	MIC (Pseudomonas aeruginosa [5]) [µg/mL]	MIC [6] [µg/mL]	MIC (Escherichia coli [7]) [µg/mL]	MIC (Pseudomonas aeruginosa [9]) [µg/mL]	MIC [10] [µg/mL]	MIC [11] [µg/mL]	MIC (Escherichia coli [12]) [µg/mL]	MIC (Enterococcus faecalis [13]) [µg/mL]	MIC (Klebsiella pneumoniae [15]) [µg/mL]	MIC (Enterococcus faecalis [16]) [µg/mL]	MIC (Escherichia coli [17]) [µg/mL]	MIC (Enterococcus faecium [18]) [µg/mL]	MIC (Enterococcus faecium [19]) [µg/mL]	MIC (Staphylococcus aureus [20]) [µg/mL]	MIC (Pseudomonas aeruginosa [21]) [µg/mL]	MIC (Staphylococcus aureus [22]) [µg/mL]	MIC [24] [µg/mL]	further results
CO/N=C1\CN(c2nc3c(cc2F)c(=O)c(C(=O)O)cn3C2CC2)CC1/C(N)=N\OC (stereo unspecified)	0.25 (≈ 0.578 µM)	> 128	0.25 (≈ 0.578 µM)	128 (≈ 296 µM)	0.25 (≈ 0.578 µM)	128 (≈ 296 µM)	64 (≈ 148 µM)	0.25 (≈ 0.578 µM)	0.25 (≈ 0.578 µM)	> 128	> 128	1 (≈ 2.31 µM)	> 128	> 128	> 128	> 128	1 (≈ 2.31 µM)	64 (≈ 148 µM)	0.25 (≈ 0.578 µM)	1 (≈ 2.31 µM)	MIC (Pseudomonas aeruginosa [4]): > 128 µg/mL; MIC (Streptococcus pneumoniae [8]): 1 µg/mL (≈ 2.31 µM); MIC (Streptococcus pneumoniae [14]): > 128 µg/mL; MIC (Pseudomonas aeruginosa [23]): > 128 µg/mL; MIC (Klebsiella pneumoniae [25]): > 128 µg/mL
CCO/N=C1\CN(c2nc3c(cc2F)c(=O)c(C(=O)O)cn3C2CC2)CC1/C(N)=N\OC (stereo unspecified)	0.25 (≈ 0.56 µM)	> 128	0.25 (≈ 0.56 µM)	64 (≈ 143 µM)	0.25 (≈ 0.56 µM)	> 128	64 (≈ 143 µM)	0.125 (≈ 0.28 µM)	0.25 (≈ 0.56 µM)	> 128	> 128	1 (≈ 2.24 µM)	> 128	> 128	> 128	> 128	0.25 (≈ 0.56 µM)	64 (≈ 143 µM)	0.5 (≈ 1.12 µM)	128 (≈ 287 µM)	MIC (Pseudomonas aeruginosa [4]): > 128 µg/mL; MIC (Streptococcus pneumoniae [8]): 0.25 µg/mL (≈ 0.56 µM); MIC (Streptococcus pneumoniae [14]): 128 µg/mL (≈ 287 µM); MIC (Pseudomonas aeruginosa [23]): > 128 µg/mL; MIC (Klebsiella pneumoniae [25]): > 128 µg/mL
CCO/N=C(/N)C1CN(c2nc3c(cc2F)c(=O)c(C(=O)O)cn3C2CC2)C/C1=N\OC (stereo unspecified)	0.25 (≈ 0.56 µM)	> 128	2 (≈ 4.48 µM)	> 128	0.125 (≈ 0.28 µM)	> 128	> 128	0.25 (≈ 0.56 µM)	0.25 (≈ 0.56 µM)	> 128	> 128	16 (≈ 35.8 µM)	> 128	> 128	> 128	> 128	2 (≈ 4.48 µM)	> 128	2 (≈ 4.48 µM)	2 (≈ 4.48 µM)	MIC (Pseudomonas aeruginosa [4]): > 128 µg/mL; MIC (Streptococcus pneumoniae [8]): > 128 µg/mL; MIC (Streptococcus pneumoniae [14]): > 128 µg/mL; MIC (Pseudomonas aeruginosa [23]): > 128 µg/mL; MIC (Klebsiella pneumoniae [25]): > 128 µg/mL
CCO/N=C1\CN(c2nc3c(cc2F)c(=O)c(C(=O)O)cn3C2CC2)CC1/C(N)=N\OCC (stereo unspecified)	> 128	> 128	> 128	> 128	32 (≈ 69.5 µM)	128 (≈ 278 µM)	128 (≈ 278 µM)	8 (≈ 17.4 µM)	> 128	> 128	> 128	128 (≈ 278 µM)	> 128	> 128	> 128	> 128	8 (≈ 17.4 µM)	> 128	2 (≈ 4.34 µM)	8 (≈ 17.4 µM)	MIC (Pseudomonas aeruginosa [4]): > 128 µg/mL; MIC (Streptococcus pneumoniae [8]): > 128 µg/mL; MIC (Streptococcus pneumoniae [14]): > 128 µg/mL; MIC (Pseudomonas aeruginosa [23]): > 128 µg/mL; MIC (Klebsiella pneumoniae [25]): > 128 µg/mL
CO/N=C1\CN(c2nc3c(cc2F)c(=O)c(C(=O)O)cn3-c2ccc(F)cc2F)CC1/C(N)=N\OC (stereo unspecified)	0.5 (≈ 0.991 µM)	> 128	0.25 (≈ 0.496 µM)	128 (≈ 254 µM)	0.25 (≈ 0.496 µM)	128 (≈ 254 µM)	128 (≈ 254 µM)	0.25 (≈ 0.496 µM)	0.25 (≈ 0.496 µM)	> 128	> 128	1 (≈ 1.98 µM)	> 128	> 128	> 128	> 128	0.25 (≈ 0.496 µM)	128 (≈ 254 µM)	0.5 (≈ 0.991 µM)	0.5 (≈ 0.991 µM)	MIC (Pseudomonas aeruginosa [4]): > 128 µg/mL; MIC (Streptococcus pneumoniae [8]): 0.25 µg/mL (≈ 0.496 µM); MIC (Streptococcus pneumoniae [14]): 16 µg/mL (≈ 31.7 µM); MIC (Pseudomonas aeruginosa [23]): > 128 µg/mL; MIC (Klebsiella pneumoniae [25]): > 128 µg/mL
C[C@H]1COc2c(N3CCN(C)CC3)c(F)cc3c(=O)c(C(=O)O)cn1c23.C[C@H]1COc2c(N3CCN(C)CC3)c(F)cc3c(=O)c(C(=O)O)cn1c23.O [LEVOFLOXACIN]	0.125	8	0.125	16	0.25	0.125	0.5	0.25	2	16	4	16	8	16	8	2	0.06	0.25	0.06	0.25	MIC (Klebsiella pneumoniae [25]): 8 µg/mL
